From ChEMBL document CHEMBL4396869, “Design and Synthesis of Selective Phosphodiesterase 4D (PDE4D) Allosteric Inhibitors for the Treatment of Fragile X Syndrome and Other Brain Disorders” (J Med Chem, 2019)
The source made the active and inactive calls. The calls are words filed in the database; no cut-off is given here.

Key:
[1] = Stability in human liver microsomes assessed as parent compound remaining at 1 uM measured after 30 mins by LC-MS/MS analysis; assay type: ADME, Microsome; conditions: read-out: Stability
In short: (§1)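 Liver microsome stability run by a contract lab using standard protocols. Parent compound remaining measured after 30 min incubation.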

[2] = Stability in mouse liver microsomes assessed as parent compound remaining at 1 uM measured after 30 mins by LC-MS/MS analysis; assay type: ADME, Microsome; conditions: read-out: Stability; in short: as §1
[3] = Stability in rat liver microsomes assessed as parent compound remaining at 1 uM measured after 30 mins by LC-MS/MS analysis; assay type: ADME, Microsome; conditions: read-out: Stability; in short: as §1
[4] = Permeability across apical to basal side in MDCK-MDR1 cells; assay type: ADME, cell-based, Canis lupus familiaris; conditions: dog
In short: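 Cellular permeability in MDCK-MDR1 cells, apical-to-basal and basal-to-apical, run by a contract lab using standard protocols. Efflux ratio taken as B-A/A-B.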

[5] = (§2) Inhibition of recombinant human His6-tagged PDE4D7 UCR1 S129D mutant expressed in baculovirus infected Sf9 insect cells using cAMP as substrate preincubated for 5 to 10 mins followed by substrate addition and measured for 10 mins in presence of BSA by yeast myokinase/pyruvate kinase/lactate dehydrogenase-coupled fluorescence assay
Cytochrome P450 2C9 = Cytochrome P450 2C9 (Homo sapiens, UniProt P11712); test: Inhibition of CYP2C9 (unknown origin) by fluorescence-based assay; assay type: ADME
In short: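 CYP inhibition run with a fluorescent substrate by a contract laboratory under standard protocols; IC50 reported.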

[6] = as §2, with “PDE4D3” for “PDE4D7”, “S54D” for “S129D”, “mins” for “mins in presence of BSA”, “assay relative to control” for “assay”
[7] = Aqueous kinetic solubility of the compound in pH 7.4 PBS buffer at 100 uM measured after 1 hr; assay type: physicochemical; conditions: pH 7.4, 1 h
[8] = Oral bioavailability in C57Bl6 mouse; assay type: ADME, organism-based; conditions: in vivo
[9] = Ratio of drug level in C57Bl6 mouse brain to plasma; assay type: ADME
[10] = Cmax in ICR mouse at 0.3 mg/kg, po; assay type: ADME, organism-based; parameters: dose 0.3 mg/kg, route oral; conditions: in vivo
[11] = Oral bioavailability in rat; assay type: ADME, organism-based; conditions: in vivo
[12] = Toxicity in rat assessed as effect on CNS up to 60 mg/kg, po; assay type: organism-based; conditions: in vivo
[13] = Toxicity in rat assessed as pulmonary effect up to 60 mg/kg, po; assay type: organism-based; conditions: in vivo
[14] = Cardiovascular toxicity in dog at 100 mg/kg, po; assay type: organism-based, Canis lupus familiaris; conditions: in vivo
[15] = Toxicity in dog assessed as emesis at 100 mg/kg, po; assay type: organism-based, Canis lupus familiaris; conditions: in vivo
[16] = Toxicity in dog assessed as tremor at 100 mg/kg, po; assay type: organism-based, Canis lupus familiaris; conditions: in vivo
[17] = Toxicity in dog assessed as weight loss at 100 mg/kg, po; assay type: organism-based, Canis lupus familiaris; conditions: in vivo
[18] = Vascular toxicity in rat measured for 28 days; conditions: in vivo, 672 h
[19] = Vascular toxicity in dog during 90 days study by microscopic analysis; parameters: species or system Canis lupus familiaris; conditions: in vivo, 2160 h
Cynomolgus monkey = test: Induction of emesis in cynomolgus monkey up to 50 mg/kg, po; assay type: organism-based, Macaca fascicularis; conditions: in vivo
[20] = target: T1, 3',5'-cyclic-AMP phosphodiesterase 4B (Homo sapiens, UniProt Q07343); test: Inhibition of recombinant N-terminal GST-tagged full length human PDE4B1 expressed in baculovirus infected Sf9 cells using FAM-cAMP as substrate incubated for 60 mins by fluorescence assay; conditions: sf9, 1 h
[21] = target: cGMP-dependent 3',5'-cyclic phosphodiesterase (Homo sapiens, UniProt O00408); test: Inhibition of recombinant human full length N-terminal thrombin cleavage site-fused/GST-tagged PDE2A expressed in baculovirus infected Sf9 insect cells using FAM-cAMP as substrate measured after 60 mins by fluorescence assay; conditions: sf9, 1 h
[22] = target: cGMP-inhibited 3',5'-cyclic phosphodiesterase 3A (Homo sapiens, UniProt Q14432); test: Inhibition of recombinant human N-terminal His/GST-tagged PDE3A (669 to 1141 residues) expressed in baculovirus infected Sf9 insect cells using cAMP as substrate
[23] = Inhibition of recombinant N-terminal GST-tagged full length human PDE4A1A expressed in baculovirus infected Sf9 cells using FAM-cAMP as substrate incubated for 60 mins by fluorescence assay; conditions: sf9, 1 h
[24] = target: T1, 3',5'-cyclic-AMP phosphodiesterase 4B; test: Inhibition of recombinant human N-terminal GST-tagged PDE4B3 (2 to 721 residues) expressed in baculovirus infected Sf9 cells using FAM-cAMP as substrate incubated for 60 mins by fluorescence assay; conditions: sf9, 1 h
[25] = Inhibition of recombinant human N-terminal GST-tagged PDE4D7 (2 to 748 residues) expressed in baculovirus infected Sf9 cells using FAM-cAMP as substrate incubated for 60 mins by fluorescence assay; conditions: sf9, 1 h
[26] = target: cGMP-specific 3',5'-cyclic phosphodiesterase (Homo sapiens, UniProt O76074); test: Inhibition of recombinant human N-terminal GST-tagged PDE5A1 expressed in baculovirus infected Sf9 cells using FAM-cGMP as substrate incubated for 60 mins by fluorescence assay; conditions: sf9, 1 h
[27] = target: Cone cGMP-specific 3',5'-cyclic phosphodiesterase subunit alpha' (Homo sapiens, UniProt P51160); test: Inhibition of recombinant human N-terminal GST-tagged PDE6C expressed in baculovirus infected Sf9 cells using FAM-cGMP as substrate incubated for 60 mins by fluorescence assay; conditions: sf9, 1 h
[28] = target: High affinity 3',5'-cyclic-AMP phosphodiesterase 7A (Homo sapiens, UniProt Q13946); test: Inhibition of recombinant human N-terminal GST-tagged PDE7A2 (122 to end residues) expressed in baculovirus infected Sf9 cells using FAM-cAMP as substrate incubated for 60 mins by fluorescence assay; conditions: sf9, 1 h
[29] = target: High affinity cGMP-specific 3',5'-cyclic phosphodiesterase 9A (Homo sapiens, UniProt O76083); test: Inhibition of recombinant human full length N-terminal GST-tagged PDE9A2 expressed in baculovirus infected Sf9 cells using FAM-cGMP as substrate incubated for 60 mins by fluorescence assay; conditions: sf9, 1 h
[30] = target: cAMP and cAMP-inhibited cGMP 3',5'-cyclic phosphodiesterase 10A (Homo sapiens, UniProt Q9Y233); test: Inhibition of recombinant human N-terminal GST-tagged PDE10A1 (2 to 789 residues) expressed in baculovirus infected Sf9 cells using FAM-cAMP as substrate incubated for 60 mins by fluorescence assay; conditions: sf9, 1 h
[31] = Cmax in ICR mouse at 30 mg/kg, po; conditions: in vivo

T1 sequence (Q07343 whole entry, the tested form may be a part): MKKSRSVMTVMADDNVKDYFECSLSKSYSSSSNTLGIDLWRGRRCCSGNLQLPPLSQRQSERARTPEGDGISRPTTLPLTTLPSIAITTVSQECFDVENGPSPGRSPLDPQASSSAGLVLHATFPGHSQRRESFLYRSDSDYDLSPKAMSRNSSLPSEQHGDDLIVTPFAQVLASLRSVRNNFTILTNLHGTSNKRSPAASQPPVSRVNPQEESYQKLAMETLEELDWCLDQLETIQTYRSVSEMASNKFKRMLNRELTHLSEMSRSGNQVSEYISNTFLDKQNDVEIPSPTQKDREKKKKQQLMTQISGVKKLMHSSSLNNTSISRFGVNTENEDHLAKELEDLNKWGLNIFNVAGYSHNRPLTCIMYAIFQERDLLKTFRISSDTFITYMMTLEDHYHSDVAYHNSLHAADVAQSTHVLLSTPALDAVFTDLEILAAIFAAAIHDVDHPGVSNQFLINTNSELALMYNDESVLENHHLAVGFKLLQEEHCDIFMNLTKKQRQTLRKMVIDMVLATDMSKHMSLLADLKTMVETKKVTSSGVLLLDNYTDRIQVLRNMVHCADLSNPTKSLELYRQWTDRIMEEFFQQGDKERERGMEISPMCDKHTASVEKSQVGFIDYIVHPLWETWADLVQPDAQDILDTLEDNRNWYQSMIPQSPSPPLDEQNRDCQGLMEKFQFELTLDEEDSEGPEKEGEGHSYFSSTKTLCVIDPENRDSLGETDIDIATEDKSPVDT
Cone cGMP-specific 3',5'-cyclic phosphodiesterase subunit alpha', sequence (P51160 whole entry): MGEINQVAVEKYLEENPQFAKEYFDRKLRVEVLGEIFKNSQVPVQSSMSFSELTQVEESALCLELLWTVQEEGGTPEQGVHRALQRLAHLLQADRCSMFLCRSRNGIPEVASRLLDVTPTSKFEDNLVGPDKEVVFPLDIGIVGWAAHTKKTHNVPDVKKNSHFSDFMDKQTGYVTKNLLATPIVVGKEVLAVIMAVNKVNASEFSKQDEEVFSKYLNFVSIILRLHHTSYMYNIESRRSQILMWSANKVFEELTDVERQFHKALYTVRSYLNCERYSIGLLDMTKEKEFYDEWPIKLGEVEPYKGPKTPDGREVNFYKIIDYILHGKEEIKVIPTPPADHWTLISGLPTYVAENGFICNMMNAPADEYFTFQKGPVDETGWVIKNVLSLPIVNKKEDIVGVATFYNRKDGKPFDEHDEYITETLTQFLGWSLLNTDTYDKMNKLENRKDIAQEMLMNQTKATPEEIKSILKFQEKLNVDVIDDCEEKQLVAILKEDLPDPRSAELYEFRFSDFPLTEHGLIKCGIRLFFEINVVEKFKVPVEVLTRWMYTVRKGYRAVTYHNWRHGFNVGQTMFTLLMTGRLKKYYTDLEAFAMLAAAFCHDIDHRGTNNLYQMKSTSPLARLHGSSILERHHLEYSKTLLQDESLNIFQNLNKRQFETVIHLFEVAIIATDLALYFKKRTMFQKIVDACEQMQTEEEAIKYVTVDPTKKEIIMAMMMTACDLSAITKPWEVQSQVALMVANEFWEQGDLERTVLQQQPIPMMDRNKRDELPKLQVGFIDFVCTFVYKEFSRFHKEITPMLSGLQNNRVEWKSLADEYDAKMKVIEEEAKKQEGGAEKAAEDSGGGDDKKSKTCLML
Cytochrome P450 2C9, sequence (P11712 whole entry): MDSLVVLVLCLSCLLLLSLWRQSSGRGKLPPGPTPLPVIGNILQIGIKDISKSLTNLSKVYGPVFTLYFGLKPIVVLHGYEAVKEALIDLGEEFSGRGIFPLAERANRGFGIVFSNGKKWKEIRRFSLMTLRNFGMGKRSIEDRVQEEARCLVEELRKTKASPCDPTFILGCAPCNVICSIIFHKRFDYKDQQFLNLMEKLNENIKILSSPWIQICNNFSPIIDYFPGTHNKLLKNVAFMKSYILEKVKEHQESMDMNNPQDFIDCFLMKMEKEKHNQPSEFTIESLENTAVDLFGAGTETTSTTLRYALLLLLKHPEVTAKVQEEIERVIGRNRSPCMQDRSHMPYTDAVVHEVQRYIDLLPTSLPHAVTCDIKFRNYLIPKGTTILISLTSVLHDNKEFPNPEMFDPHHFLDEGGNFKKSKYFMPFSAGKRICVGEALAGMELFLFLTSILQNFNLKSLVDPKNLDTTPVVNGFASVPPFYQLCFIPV
cAMP and cAMP-inhibited cGMP 3',5'-cyclic phosphodiesterase 10A, sequence (Q9Y233 whole entry, the tested form may be a part): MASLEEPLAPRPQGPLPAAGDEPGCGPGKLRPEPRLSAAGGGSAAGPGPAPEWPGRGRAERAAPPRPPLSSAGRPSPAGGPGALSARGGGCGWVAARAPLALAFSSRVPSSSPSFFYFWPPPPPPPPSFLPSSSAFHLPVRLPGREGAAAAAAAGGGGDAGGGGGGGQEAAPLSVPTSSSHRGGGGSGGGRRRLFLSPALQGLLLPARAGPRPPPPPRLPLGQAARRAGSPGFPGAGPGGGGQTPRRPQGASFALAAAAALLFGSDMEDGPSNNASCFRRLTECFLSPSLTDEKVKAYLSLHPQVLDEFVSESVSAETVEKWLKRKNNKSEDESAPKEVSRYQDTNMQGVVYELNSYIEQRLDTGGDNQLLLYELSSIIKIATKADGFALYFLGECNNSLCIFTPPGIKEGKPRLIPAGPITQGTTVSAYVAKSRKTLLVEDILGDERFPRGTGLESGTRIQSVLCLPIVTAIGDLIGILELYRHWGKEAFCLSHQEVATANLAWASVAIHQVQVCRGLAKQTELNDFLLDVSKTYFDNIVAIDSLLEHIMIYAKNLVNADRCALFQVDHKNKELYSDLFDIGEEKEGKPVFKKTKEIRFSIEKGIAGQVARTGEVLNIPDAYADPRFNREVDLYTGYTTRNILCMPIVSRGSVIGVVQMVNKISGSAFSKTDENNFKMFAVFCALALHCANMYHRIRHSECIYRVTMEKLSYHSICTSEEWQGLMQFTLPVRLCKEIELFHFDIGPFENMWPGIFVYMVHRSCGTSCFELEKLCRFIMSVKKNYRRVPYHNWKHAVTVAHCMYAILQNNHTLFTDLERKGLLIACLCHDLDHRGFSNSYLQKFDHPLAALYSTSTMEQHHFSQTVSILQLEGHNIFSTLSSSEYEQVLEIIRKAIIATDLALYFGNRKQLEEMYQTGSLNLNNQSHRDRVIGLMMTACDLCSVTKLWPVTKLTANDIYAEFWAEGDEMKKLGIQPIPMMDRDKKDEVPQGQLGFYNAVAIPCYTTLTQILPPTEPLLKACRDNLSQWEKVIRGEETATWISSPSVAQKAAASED
cGMP-inhibited 3',5'-cyclic phosphodiesterase 3A, sequence (Q14432 whole entry, the tested form may be a part): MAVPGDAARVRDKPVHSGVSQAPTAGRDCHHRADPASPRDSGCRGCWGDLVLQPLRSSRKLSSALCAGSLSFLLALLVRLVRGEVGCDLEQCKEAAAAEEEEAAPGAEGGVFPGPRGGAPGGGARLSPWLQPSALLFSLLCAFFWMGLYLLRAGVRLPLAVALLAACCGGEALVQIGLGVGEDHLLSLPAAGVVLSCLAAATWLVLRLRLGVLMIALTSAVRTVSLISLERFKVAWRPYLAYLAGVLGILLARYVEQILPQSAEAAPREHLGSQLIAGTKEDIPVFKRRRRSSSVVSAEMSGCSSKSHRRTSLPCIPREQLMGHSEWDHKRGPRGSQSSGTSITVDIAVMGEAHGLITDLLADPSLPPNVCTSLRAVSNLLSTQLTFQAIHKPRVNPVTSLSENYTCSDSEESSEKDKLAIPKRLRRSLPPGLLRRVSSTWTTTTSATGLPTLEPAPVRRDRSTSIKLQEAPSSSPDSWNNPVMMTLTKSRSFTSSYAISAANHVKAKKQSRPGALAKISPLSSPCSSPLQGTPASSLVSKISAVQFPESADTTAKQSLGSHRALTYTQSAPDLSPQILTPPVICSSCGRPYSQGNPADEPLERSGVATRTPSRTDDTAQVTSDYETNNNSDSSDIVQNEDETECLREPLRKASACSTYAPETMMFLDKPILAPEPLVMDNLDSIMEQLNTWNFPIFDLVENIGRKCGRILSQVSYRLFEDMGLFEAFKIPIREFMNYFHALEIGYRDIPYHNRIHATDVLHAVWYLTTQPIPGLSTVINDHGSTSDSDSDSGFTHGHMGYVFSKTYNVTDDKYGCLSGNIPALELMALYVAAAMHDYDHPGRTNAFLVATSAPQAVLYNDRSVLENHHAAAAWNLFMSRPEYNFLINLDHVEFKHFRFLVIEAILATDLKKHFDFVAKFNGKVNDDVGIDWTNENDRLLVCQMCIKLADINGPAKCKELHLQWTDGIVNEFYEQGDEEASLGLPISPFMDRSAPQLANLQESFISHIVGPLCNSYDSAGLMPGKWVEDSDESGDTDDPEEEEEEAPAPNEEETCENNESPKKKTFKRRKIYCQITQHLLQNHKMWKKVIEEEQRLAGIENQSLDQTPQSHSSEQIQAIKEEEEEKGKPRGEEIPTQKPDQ
High affinity 3',5'-cyclic-AMP phosphodiesterase 7A, sequence (Q13946 whole entry): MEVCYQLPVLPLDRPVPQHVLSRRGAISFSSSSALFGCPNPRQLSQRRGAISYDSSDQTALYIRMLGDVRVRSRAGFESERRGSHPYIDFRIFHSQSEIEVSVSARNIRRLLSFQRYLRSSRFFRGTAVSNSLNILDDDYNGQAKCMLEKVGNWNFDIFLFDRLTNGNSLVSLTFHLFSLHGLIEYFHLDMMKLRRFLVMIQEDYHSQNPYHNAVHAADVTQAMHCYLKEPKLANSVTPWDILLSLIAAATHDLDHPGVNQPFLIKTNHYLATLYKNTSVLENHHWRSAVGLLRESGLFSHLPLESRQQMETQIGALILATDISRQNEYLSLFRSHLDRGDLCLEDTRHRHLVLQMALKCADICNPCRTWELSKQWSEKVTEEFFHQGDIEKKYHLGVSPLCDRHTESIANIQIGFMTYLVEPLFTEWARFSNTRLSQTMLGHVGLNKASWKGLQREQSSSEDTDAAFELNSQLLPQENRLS

`O=C(O)Cc1ccc(Cc2cc(-c3cccc(Cl)c3)nc(C(F)(F)F)c2)cc1` [ZATOLMILAST] showed a remaining at 0.5 h, 1 µM [1] of 88 to 100%, a remaining at 0.5 h, 1 µM [2] of 88 to 100% and a remaining at 0.5 h, 1 µM [3] of 88 to 100%. For the same compound, the permeability [4] was 53 ×10⁻⁶ cm/s, the inhibition [5] was “Active” and the IC50 (Cytochrome P450 2C9) was > 51 µM. It also gave an Imax [6] of 89%, a Kinetic_solubility [7] of 95 µM and an F [8] of 82%. For the same compound, the BPR [9] was 0.45, the Cmax [10] was 153 ng/mL and the bioavailability [11] was 80 to 100%. The Activity [12] was “Non-Toxic”, the Activity [13] was “Non-Toxic” and the Activity [14] was “Non-Toxic”. For the same compound, the Activity [15] was “Toxic”, the Activity [16] was “Toxic” and the Activity [17] was “Toxic”. The Activity [18] was “Non-Toxic”, the Activity [19] was “Non-Toxic” and the Activity (Cynomolgus monkey) was “Non-Toxic”. The “inhibition (INH)” value [20] was “Not Active”, the “inhibition (INH)” value [21] was “Not Active” and the “inhibition (INH)” value [22] was “Not Active”. For the same compound, the “inhibition (INH)” value [23] was “Not Active”, the “inhibition (INH)” value [24] was “Not Active” and the “inhibition (INH)” value [25] was “Not Active”. For the same compound, the “inhibition (INH)” value [26] was “Not Active”, the “inhibition (INH)” value [27] was “Not Active” and the “inhibition (INH)” value [28] was “Not Active”. For the same compound, the “inhibition (INH)” value [29] was “Not Active”, the “inhibition (INH)” value [30] was “Not Active” and the Cmax [31] was 11475 ng/mL.
